The values that follow come from ChEMBL document CHEMBL5661984, “Allosteric ligands for the pharmacologically dark receptors GPR68 and GPR65” (Nature, 2015).

Activity calls are given as the source filed them.

Broadly, the pKb is the Kb on a negative log10 scale, so that one unit is a factor of ten. What is called EC50 is the concentration giving half of the maximal effect. Broadly, the Emax is the maximal effect, on the per cent scale that the assay sets.

Data set [1] is described as follows: Binding affinity to GPR68 E160Q mutant expressed in human HEK293T cells assessed as cAMP production in presence of H+ proton by Split-luciferase based luminescence counter analysis. The conditions noted are these: condition central nervous system disease. A digest of the protocol:
(§1)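 Proton concentration-response of GPR68 (wild type or E160A/K/Q, R189L/M, H269F mutants) in transiently transfected HEK293-T cells. Read-out: GloSensor cAMP, with luciferin loading 90 min at 37°C at pH 8.4. Run with and without increasing modulator concentrations; 20 min at room temperature before luminescence. Proton KA fixed to the proton EC50 without modulator. KB, τA, α, β fitted globally with an operational allosteric model. n=4.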
(Cyclic AMP is a second messenger, typically raised through Gs and lowered through Gi signalling.)

The nature of data set [2]: Positive allosteric modulator activity at GPR68 R189L mutant transfected in human HEK293T cells assessed as proton-mediated calcium release at 10 uM incubated for 10 mins by Fluo-4 Direct calcium dye based FLIPR assay (reference value: 6.85 +/- 0.02). The conditions noted are these: HEK-293T. It is filed as cell-based.
Data set [3] in a line: Toxicity in C57BL/6 mouse assessed as cued memory retrieval by Morris water maze test. As to conditions: in vivo.
Data set [4] is described as follows: Positive allosteric modulator activity at GPR68 E160K mutant expressed in human HEK293T cells assessed as cAMP production in presence of H+ proton by Split-luciferase based luminescence counter analysis (reference value: 24.6+/-2.7 %). As to conditions: HEK-293T, condition central nervous system disease. A digest of the protocol:
as §1

The nature of data set [5]: Positive allosteric modulator activity at GPR68 R189L mutant transfected in human HEK293T cells assessed as proton-mediated calcium release at 10 uM incubated for 10 mins by Fluo-4 Direct calcium dye based FLIPR assay (reference value: 1.42 +/- 0.01 %). As to conditions: HEK-293T, condition central nervous system disease.
Data set [6] is described as follows: Positive allosteric modulator activity at GPR68 E160A mutant expressed in human HEK293T cells assessed as cAMP production in presence of H+ proton by Split-luciferase based luminescence counter analysis (reference value: 7.34+/-0.05). As to conditions: HEK-293T. The class given is cell-based. A digest of the protocol: as §1
Data set [7] in a line: Positive allosteric modulator activity at GPR68 R189M mutant transfected in human HEK293T cells assessed as proton-mediated calcium release at 10 uM incubated for 10 mins by Fluo-4 Direct calcium dye based FLIPR assay (reference value: 1.43 +/- 0.01 %). The conditions noted are these: HEK-293T, condition central nervous system disease.
In data set [8] the target is T1, G-protein coupled receptor 68 (Homo sapiens, UniProt Q15743). The data set can be described thus: Positive allosteric modulator activity at HA-tagged GPR68 expressed in human HEK293T cells assessed as activation of PKA at pH 7.4 by immunoblotting analysis. As to conditions: filed as positive allosteric modulator. It is filed as cell-based. A digest of the protocol: (§2)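 HEK293 cells stably expressing N-terminal HA-tagged human GPR68 (vector-only line as control), selected with 250 μg/ml G418. Confluent cells were switched to Hams-F12 at pH 8.0 or 7.4 for 1 h, then given vehicle or 50 μM compound for 10 min. Lysate immunoblots were probed for HA, total VASP, p-p42/p44 and β-actin, read with infrared-fluorophore secondaries.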
T1 sequence (Q15743 whole entry): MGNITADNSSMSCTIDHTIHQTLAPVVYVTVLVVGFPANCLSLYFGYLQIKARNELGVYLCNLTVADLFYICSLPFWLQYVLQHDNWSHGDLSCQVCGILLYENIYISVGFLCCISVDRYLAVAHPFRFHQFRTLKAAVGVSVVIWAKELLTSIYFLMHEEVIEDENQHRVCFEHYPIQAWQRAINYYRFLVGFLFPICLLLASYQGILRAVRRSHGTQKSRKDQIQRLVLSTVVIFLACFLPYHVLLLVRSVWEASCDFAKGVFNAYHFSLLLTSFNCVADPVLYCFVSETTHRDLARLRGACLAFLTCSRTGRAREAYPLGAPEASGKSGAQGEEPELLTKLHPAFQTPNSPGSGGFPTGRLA
For orientation: A western blot detects proteins with antibodies after separation by electrophoresis.

The nature of data set [9]: Positive allosteric modulator activity at GPR68 R189L mutant expressed in human HEK293T cells assessed as cAMP production in presence of H+ proton by Split-luciferase based luminescence counter analysis (reference value: 1.4 %). As to conditions: HEK-293T, condition central nervous system disease. A digest of the protocol: as §1
The target of data set [10] is T1, G-protein coupled receptor 68. The data set can be described thus: Positive allosteric modulator activity at HA-tagged GPR68 expressed in human HEK293T cells assessed as activation of p42/p44 MAP kinase at pH 7.4 by immunoblotting analysis. The class given is cell-based. The conditions noted are these: filed as positive allosteric modulator. A digest of the protocol: as §2

The nature of data set [11]: Positive allosteric modulator activity at GPR68 E160Q mutant expressed in human HEK293T cells assessed as cAMP production in presence of H+ proton by Split-luciferase based luminescence counter analysis (reference value: 6.83+/-0.09). It is filed as cell-based. As to conditions: HEK-293T. A digest of the protocol: as §1
The nature of data set [12]: Positive allosteric modulator activity at GPR68 R189M mutant expressed in human HEK293T cells assessed as cAMP production in presence of H+ proton by Split-luciferase based luminescence counter analysis (reference value: 3.7 %). The conditions noted are these: HEK-293T, condition central nervous system disease. A digest of the protocol: as §1
A short description of data set [13]: Positive allosteric modulator activity at GPR68 E160K mutant transfected in human HEK293T cells assessed as proton-mediated calcium release at 10 uM incubated for 10 mins by Fluo-4 Direct calcium dye based FLIPR assay (reference value: 6.79 +/- 0.02). The class given is cell-based. As to conditions: HEK-293T.
The species entered for a further data set is Mus musculus. Nature of the data set: […] activity against GPR68 knockout C57BL/6 mouse assessed as contextual memory retrieval. The class given is functional, organism-based. A digest of the protocol: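 Fear conditioning in wild-type and GPR68 KO C57BL/6J congenic mice. Training was 8 min: 3 pairings of a 30-s, 90 dB, 5 kHz tone with a 2-s, 0.6 mA foot shock. Context freezing scored at 24 h over 5 min; cue test at 48 h over 6 min. Freezing defined as no movement for 0.5 s. Compound 10 mg/kg in 10% Tween 80 or saline, 30 min before training. n=6–8 per group. Two-way ANOVA with Bonferroni post-hoc test.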

Data set [14] is described as follows: Positive allosteric modulator activity at GPR68 R189M mutant transfected in human HEK293T cells assessed as proton-mediated calcium release at 10 uM incubated for 10 mins by Fluo-4 Direct calcium dye based FLIPR assay (reference value: 6.77 +/- 0.01). It is filed as cell-based. The conditions noted are these: HEK-293T.

For the molecule `Nc1nc(NCc2ccccc2)nc(-c2ccccc2CO)n1` [Ogerin], the negative logarithm of the Kb (pKb) in data set [1] turned out to be 4.9. The EC50 in [2] is 0.0871 µM; in [6], 0.0117 µM; in data set [11] it was 0.0269 µM; in data set [13], 0.151 µM; in [14], 0.155 µM. In data set [3], the Activity result is “Non-Toxic”. Besides, the figures for the Emax in data set [4], in data set [9] and in data set [12] were 42.6%, 5.3% and 10%, respectively. The Emax at 10 µM in [5] was found to be 1.35%; in data set [7], 1.36%. For the same molecule, the outcome in [8] and in data set [10] was Active. The outcome in the data set filed under Mus musculus was inactive.
